Test results published in ChEMBL document CHEMBL1131333, “2-Iminohomopiperidinium salts as selective inhibitors of inducible nitric oxide synthase (iNOS)” (J Med Chem, 1998).

Assays:
[1] = molecular target: T1, Nitric oxide synthase 3 (Homo sapiens, UniProt P29474); assay: Inhibitory activity evaluated from soluble cell extract of human endothelia constitutive enzyme (Endothelial nitric oxide synthase) and partially purified by DEAE-sepharose chromatography
T1 sequence (P29474 whole entry): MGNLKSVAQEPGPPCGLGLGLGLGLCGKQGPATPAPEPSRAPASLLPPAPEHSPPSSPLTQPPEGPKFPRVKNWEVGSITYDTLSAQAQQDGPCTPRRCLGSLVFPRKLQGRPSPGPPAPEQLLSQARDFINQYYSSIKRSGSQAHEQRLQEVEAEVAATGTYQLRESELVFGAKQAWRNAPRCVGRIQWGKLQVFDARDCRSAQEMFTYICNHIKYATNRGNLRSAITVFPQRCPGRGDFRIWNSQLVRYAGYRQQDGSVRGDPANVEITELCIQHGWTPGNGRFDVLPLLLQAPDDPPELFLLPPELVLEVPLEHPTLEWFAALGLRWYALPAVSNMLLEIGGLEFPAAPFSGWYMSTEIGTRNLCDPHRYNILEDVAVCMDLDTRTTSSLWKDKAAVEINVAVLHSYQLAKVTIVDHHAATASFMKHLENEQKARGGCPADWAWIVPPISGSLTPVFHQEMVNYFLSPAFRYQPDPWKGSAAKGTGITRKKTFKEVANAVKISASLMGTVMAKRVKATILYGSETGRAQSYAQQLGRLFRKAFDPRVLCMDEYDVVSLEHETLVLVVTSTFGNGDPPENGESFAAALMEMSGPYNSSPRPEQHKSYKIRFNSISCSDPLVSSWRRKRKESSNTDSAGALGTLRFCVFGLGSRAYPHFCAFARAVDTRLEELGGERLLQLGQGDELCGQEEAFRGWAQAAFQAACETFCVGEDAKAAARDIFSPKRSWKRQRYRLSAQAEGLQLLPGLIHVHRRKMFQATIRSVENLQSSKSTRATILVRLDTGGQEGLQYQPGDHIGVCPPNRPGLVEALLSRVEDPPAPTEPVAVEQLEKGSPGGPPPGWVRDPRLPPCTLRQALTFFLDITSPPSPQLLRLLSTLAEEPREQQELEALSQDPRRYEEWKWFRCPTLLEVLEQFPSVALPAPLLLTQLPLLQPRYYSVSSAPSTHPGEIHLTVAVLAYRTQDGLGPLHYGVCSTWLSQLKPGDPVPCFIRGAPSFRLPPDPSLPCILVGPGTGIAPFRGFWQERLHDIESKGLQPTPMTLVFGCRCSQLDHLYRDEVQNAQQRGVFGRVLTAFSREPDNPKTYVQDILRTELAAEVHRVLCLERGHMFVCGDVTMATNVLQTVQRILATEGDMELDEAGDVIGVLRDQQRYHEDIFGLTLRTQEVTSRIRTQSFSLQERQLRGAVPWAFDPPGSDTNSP
How it was run: (§1)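 Recombinant human iNOS, eNOS or nNOS expressed in Sf9 cells (baculovirus). L-[3H]arginine to [3H]citrulline conversion in Tris pH 7.6 with BSA, DTT, CaCl2, FAD, tetrahydrobiopterin, NADPH and 30 μM final L-arginine. Calmodulin at 40 nM final for eNOS and nNOS only. 15 min at 37 °C, stopped with EGTA/HEPES pH 5.5, Dowex separation, scintillation counting. At least duplicate.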

[2] = molecular target: T2, Nitric oxide synthase, inducible (Mus musculus, UniProt P29477); assay: The ability of compound to inhibit mouse Inducible nitric oxide synthase in LPS stimulated mouse RAW cells was determined; format: cell-based
T2 sequence (P29477 whole entry): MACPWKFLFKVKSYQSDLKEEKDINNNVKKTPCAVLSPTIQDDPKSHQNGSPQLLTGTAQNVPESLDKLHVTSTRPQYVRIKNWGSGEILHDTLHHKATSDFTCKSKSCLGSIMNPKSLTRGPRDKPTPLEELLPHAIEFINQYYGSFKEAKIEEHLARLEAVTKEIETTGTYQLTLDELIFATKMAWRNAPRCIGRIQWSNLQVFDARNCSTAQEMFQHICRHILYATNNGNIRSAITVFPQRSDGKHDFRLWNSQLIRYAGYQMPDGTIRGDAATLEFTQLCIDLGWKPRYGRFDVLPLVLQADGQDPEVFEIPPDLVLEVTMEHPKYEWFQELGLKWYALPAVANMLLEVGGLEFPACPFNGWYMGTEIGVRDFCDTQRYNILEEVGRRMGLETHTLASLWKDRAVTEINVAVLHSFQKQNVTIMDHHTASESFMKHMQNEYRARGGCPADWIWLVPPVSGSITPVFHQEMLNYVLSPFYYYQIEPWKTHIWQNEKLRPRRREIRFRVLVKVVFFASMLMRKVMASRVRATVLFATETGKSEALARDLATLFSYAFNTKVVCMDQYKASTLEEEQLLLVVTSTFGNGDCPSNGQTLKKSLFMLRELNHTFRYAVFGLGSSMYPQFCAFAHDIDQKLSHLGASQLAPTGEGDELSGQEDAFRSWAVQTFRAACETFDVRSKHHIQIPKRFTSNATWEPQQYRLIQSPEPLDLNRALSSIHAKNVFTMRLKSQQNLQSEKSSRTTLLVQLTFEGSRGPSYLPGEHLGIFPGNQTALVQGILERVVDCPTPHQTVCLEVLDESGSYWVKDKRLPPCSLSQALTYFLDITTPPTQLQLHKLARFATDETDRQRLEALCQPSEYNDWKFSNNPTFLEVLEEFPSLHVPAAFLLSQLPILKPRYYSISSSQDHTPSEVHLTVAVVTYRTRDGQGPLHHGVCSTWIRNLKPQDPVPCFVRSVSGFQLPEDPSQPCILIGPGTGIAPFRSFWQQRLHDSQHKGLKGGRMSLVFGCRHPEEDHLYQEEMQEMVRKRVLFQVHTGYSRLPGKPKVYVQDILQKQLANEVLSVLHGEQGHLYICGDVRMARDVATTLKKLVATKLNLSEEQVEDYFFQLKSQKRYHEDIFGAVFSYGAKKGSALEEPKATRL
How it was run: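 RAW 264.7 cells plated at 2×10^5/well and induced 17 h with 10 μg/mL LPS (E. coli O111:B4). Washed, preincubated 1 h on ice in Krebs Ringer/HEPES pH 7.5 with glucose, 30 μM L-arginine and five inhibitor concentrations, then 2 h at 37 °C. Nitrite measured fluorometrically.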

[3] = molecular target: Nitric oxide synthase, inducible (Homo sapiens, UniProt P35228); assay: Inhibitory activity evaluated for soluble cell extract of human Inducible nitric oxide synthase and partially purified by DEAE-sepharose chromatography; how it was run: as §1
Chain of Nitric oxide synthase, inducible (Homo sapiens, UniProt P35228) (P35228 whole entry): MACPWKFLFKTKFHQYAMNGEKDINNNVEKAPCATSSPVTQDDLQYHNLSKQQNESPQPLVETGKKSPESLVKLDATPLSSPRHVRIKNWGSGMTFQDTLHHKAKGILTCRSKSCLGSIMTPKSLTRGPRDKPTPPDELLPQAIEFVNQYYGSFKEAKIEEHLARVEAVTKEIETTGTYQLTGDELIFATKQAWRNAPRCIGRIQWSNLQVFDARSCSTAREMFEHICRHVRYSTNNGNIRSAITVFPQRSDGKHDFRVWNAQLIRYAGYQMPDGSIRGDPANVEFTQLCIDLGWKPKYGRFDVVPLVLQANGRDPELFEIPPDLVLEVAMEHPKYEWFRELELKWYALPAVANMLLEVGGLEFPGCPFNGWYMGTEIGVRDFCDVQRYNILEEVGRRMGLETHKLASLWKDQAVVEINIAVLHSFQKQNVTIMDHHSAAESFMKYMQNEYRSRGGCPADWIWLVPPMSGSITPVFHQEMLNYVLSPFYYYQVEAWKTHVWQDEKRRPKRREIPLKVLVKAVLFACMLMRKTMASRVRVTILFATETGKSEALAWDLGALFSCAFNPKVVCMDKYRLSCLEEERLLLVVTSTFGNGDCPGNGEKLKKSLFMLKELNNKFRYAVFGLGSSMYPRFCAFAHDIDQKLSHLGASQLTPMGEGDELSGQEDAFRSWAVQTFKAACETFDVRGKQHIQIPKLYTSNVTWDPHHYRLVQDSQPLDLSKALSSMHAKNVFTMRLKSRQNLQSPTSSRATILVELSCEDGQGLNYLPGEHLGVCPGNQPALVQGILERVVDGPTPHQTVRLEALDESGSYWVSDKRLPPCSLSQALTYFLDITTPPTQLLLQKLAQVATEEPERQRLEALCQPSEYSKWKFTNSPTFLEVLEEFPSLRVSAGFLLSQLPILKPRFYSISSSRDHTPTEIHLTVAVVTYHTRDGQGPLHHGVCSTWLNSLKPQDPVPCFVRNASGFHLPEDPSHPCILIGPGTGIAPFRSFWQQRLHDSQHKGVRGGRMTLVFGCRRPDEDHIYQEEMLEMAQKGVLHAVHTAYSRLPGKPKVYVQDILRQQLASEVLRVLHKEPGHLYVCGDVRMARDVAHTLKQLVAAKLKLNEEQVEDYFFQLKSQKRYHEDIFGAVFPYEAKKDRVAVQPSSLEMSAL

[4] = molecular target: T3, Nitric oxide synthase 1 (Homo sapiens, UniProt P29475); assay: Inhibitory activity evaluated from soluble cell extract of human nNeuronal nitric oxide synthase and partially purified by DEAE-sepharose chromatography; how it was run: as §1
T3 sequence (P29475 whole entry): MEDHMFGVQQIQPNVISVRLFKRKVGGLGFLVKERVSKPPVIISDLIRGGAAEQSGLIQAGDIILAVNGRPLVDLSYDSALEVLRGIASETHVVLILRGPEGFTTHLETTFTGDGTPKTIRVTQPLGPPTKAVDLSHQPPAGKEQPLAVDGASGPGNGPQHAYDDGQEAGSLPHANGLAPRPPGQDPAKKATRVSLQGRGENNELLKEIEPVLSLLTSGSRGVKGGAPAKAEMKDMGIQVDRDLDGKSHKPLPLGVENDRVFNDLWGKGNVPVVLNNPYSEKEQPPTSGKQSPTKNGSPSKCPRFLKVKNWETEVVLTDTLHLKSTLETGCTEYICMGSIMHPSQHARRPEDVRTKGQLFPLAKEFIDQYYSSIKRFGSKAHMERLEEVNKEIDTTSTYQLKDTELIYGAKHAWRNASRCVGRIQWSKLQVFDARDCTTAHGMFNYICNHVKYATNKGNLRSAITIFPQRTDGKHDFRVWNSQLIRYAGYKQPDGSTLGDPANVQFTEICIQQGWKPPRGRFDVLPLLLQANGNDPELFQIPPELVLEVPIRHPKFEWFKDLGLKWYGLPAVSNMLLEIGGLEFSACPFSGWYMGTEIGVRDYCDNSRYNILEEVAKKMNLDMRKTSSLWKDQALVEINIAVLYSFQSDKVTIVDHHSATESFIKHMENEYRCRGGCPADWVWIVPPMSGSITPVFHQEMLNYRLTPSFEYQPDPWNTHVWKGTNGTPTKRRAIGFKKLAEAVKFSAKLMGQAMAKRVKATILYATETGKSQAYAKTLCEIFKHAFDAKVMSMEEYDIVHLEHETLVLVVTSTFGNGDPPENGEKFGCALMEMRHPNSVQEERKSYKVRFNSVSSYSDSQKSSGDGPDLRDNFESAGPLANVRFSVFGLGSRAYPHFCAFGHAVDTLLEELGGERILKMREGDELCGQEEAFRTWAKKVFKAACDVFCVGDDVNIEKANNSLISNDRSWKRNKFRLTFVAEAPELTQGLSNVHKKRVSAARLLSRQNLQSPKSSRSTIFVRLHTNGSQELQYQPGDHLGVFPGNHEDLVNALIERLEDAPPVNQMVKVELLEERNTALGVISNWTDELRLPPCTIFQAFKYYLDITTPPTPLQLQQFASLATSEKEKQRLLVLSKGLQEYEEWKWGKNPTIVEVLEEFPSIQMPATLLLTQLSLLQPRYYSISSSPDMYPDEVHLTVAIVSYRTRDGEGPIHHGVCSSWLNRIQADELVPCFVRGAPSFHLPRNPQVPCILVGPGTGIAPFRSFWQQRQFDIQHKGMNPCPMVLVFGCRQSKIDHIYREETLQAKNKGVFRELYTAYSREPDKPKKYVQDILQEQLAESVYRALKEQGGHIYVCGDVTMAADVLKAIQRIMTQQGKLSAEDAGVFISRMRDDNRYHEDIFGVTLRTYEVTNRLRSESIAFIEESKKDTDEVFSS

[5] = molecular target: T3, Nitric oxide synthase 1; assay: Inhibitory activity evaluated from soluble cell extract of Neuronal nitric oxide synthase and partially purified by DEAE-sepharose chromatography
[6] = molecular target: T3, Nitric oxide synthase 1; assay: Inhibitory activity evaluated from soluble cell extract of human Neuronal nitric oxide synthase and partially purified by DEAE-sepharose chromatography; how it was run: as §1
[7] = molecular target: Nitric oxide synthase, inducible (Rattus norvegicus) (UniProt Q06518); assay: The ability of compounds to inhibit Inducible nitric oxide synthase in LPS-treated male Lewis rats at 10 mg/kg dose; format: organism-based; set-up: dose 10 mg/kg
Chain of Nitric oxide synthase, inducible (Rattus norvegicus) (Q06518 whole entry): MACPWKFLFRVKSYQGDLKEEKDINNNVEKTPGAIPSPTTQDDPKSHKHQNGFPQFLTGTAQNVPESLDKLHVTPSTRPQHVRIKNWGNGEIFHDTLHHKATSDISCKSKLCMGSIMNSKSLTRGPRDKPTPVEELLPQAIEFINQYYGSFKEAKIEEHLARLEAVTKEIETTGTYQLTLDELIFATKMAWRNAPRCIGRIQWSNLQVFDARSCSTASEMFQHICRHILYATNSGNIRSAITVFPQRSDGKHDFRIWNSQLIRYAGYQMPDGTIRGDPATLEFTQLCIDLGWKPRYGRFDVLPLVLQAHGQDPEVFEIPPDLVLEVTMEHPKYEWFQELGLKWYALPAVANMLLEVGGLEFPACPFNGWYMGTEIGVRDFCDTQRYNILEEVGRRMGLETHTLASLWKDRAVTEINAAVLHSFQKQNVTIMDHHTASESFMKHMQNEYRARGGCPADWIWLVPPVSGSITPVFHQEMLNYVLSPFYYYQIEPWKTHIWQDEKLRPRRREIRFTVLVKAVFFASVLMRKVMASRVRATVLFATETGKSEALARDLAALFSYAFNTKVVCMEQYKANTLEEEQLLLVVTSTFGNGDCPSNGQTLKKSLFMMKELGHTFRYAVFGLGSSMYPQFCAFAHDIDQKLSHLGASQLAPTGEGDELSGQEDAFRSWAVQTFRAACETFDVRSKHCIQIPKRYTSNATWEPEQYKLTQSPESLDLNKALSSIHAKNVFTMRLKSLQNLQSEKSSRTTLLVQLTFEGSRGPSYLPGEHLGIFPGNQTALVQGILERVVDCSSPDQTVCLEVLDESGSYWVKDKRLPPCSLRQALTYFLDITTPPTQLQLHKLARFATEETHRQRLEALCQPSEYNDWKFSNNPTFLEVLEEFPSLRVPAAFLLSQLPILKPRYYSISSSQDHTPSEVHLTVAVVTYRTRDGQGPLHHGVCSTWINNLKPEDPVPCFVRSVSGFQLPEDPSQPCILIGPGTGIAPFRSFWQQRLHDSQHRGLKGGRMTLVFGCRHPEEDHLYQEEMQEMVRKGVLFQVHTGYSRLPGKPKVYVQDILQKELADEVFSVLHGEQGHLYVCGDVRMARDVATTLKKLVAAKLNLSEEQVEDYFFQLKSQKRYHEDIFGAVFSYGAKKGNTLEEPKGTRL
How it was run: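 Rats dosed 10 mg/kg orally by gavage 1 h before LPS (10 mg/kg ip). Blood taken 5 h after LPS; plasma filtered through a 10 000 MW cutoff filter, and nitrite/nitrate measured fluorometrically. Percent inhibition calculated relative to rats given LPS alone.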

IC50 [1] [µM]	IC50 [2] [µM]	IC50 [3] [µM]	IC50 [4] [µM]	IC50 [5] [µM]	IC50 [6] [µM]	inhibition [7] [%]	Structure (SMILES)
39	–	–	3.8	–	–	–	C[C@@H]1CCCC(N)=NC1
660	3.3	2.1	–	–	5.4	–	CCC(CC)CC1CCCCC(N)=N1 (configuration not stated)
9.5	–	–	–	–	–	85	CCCC1CCCCC(N)=N1 (configuration not stated)
21	–	–	–	–	–	80	C=CCC1CCCCC(N)=N1 (configuration not stated)
103	1.6	0.5	0.85	–	–	60	CCCCC1CCCCC(N)=N1 (configuration not stated)

The next lines start with the compound.

Structure (SMILES)	IC50 [1] [µM]	IC50 [2] [µM]	IC50 [3] [µM]	IC50 [4] [µM]	IC50 [5] [µM]	IC50 [6] [µM]	inhibition [7] [%]
NC1=NCCCCC1	15	54	2.1	–	–	–	–
CCC1CCCCN=C1N (configuration not stated)	38	–	–	–	2.4	–	–
C=CCC1CCCCN=C1N (configuration not stated)	380	19	5.8	–	16	–	–
NC1=NC(c2ccccc2)CCCC1 (configuration not stated)	215	31	14	–	–	6.6	–
CC1CCN=C(N)CC1 (configuration not stated)	39	24	5.8	–	11	–	–
